Experimental data reported in ChEMBL document CHEMBL1142526, “Synthesis of new pyrazolo[5,1-c][1,2,4] benzotriazines, pyrazolo[5,1-c]pyrido[4,3-e][1,2,4] triazines and their open analogues as cytotoxic agents in normoxic and hypoxic conditions” (Bioorg Med Chem, 2008).
Activity calls are given as the source filed them. The rule behind the calls is not given here.

Legend:
[1] = tested on: HCT-8; experiment: Cytotoxicity against human HCT8 cells at 100 uM after 72 hrs by SRB assay; format: functional; settings: HCT-8, 72 h
In short: (§1)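 Single-concentration growth inhibition of HCT-8 cells: seeded at 5000/well with 24 h adherence at 37 °C in 5% CO2, then 72 h continuous drug exposure, eight replicate wells. Maximum final DMSO was 0.1%, with DMSO and MMC controls. Protein was stained with 0.4% SRB in 1% acetic acid, solubilised in 10 mM Tris and absorbance read at 540 nm.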

[2] = tested on: HCT-8; experiment: Cytotoxicity against human HCT8 cells at 10 uM after 72 hrs by SRB assay; format: functional; settings: HCT-8, 72 h; in short: as §1
[3] = tested on: HCT-8; experiment: Induction of ROS production in human HCT8 cells under normoxic condition by flow cytometric method relative to untreated control; format: functional, cell-based
In short: (§2)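 Dichlorofluorescein method. HCT-8 cells in D-MEM high glucose with 10% FCS, 1–2 × 10^6 per 25 cm² flask, adhered overnight, then given 10 µM under normoxia or hypoxia. DCFH-DA loaded 20 min at 37 °C. Cells harvested with Puck's EDTA, fluorescence read by flow cytometry with 535 nm filter. Expressed as % over DMSO-treated basal; mean ± SEM of at least three experiments.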

[4] = tested on: HCT-8; experiment: Induction of ROS production in human HCT8 cells under hypoxic condition by flow cytometric method relative to untreated control; format: functional, cell-based; in short: as §2
[5] = tested on: HCT-8; experiment: Cytotoxicity against human HCT8 cells after 72 hrs by SRB assay; format: functional, cell-based; settings: HCT-8, 72 h
In short: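 SRB assay on HCT-8 cells seeded at 5000/well and allowed 24 h adherence at 37 °C in 5% CO2, then given 72 h continuous exposure across a 10–100 concentration range, eight wells per condition. Maximum final DMSO was 0.1%. Fixed cells were stained with 0.4% SRB in 1% acetic acid, solubilised in 10 mM Tris and read at 540 nm. IC50 is the concentration giving a 50% reduction in net protein increase versus control.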

[6] = tested on: HCT-8; experiment: Cell cycle arrest in human HCT8 cells in normoxic condition assessed as accumulation at G0/G1 phase at 10 uM after 24 hrs by flow cytometry; format: functional
In short: (§3)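 HCT-8 cells in D-MEM high glucose with 10% FCS were seeded at 1–2 × 10^6 per 25 cm² flask, left to adhere overnight, then exposed to drug for 24 h under normoxia or hypoxia. Drug was washed out and cells reoxygenated for 48 h. Floating and adherent cells were pooled, fixed in 70% ice-cold ethanol and stained with PI (50 µg/ml) plus RNase A (5 U/ml) for 30 min. Phases and the sub-G1 hypodiploid fraction (DNA fragmentation) were read by flow cytometry.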

[7] = tested on: HCT-8; experiment: Cell cycle arrest in human HCT8 cells in normoxic condition assessed as accumulation at G0/G1 phase at 10 uM after 24 hrs of drug washout by flow cytometry; format: functional
[8] = tested on: HCT-8; experiment: Cell cycle arrest in human HCT8 cells in normoxic condition assessed as accumulation at G0/G1 phase at 10 uM after 48 hrs of drug washout by flow cytometry; format: functional
In short: (§4)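 HCT-8 cells in D-MEM high glucose with 10% FCS, plated at 1–2 × 10^6 per 25 cm² flask and left to adhere overnight. Exposed to 10 µM for 24 h, normoxia or hypoxia (0.1% O₂, 95% N₂/5% CO₂), then washed out and reoxygenated 48 h. Floating plus EDTA-harvested cells fixed in 70% ethanol, stained with PI (50 µg/ml) plus RNase A, phase fractions read by flow cytometry.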

[9] = tested on: HCT-8; experiment: Cell cycle arrest in human HCT8 cells in normoxic condition assessed as accumulation at S phase at 10 uM after 24 hrs by flow cytometry; format: functional; in short: as §3
[10] = tested on: HCT-8; experiment: Cell cycle arrest in human HCT8 cells in normoxic condition assessed as accumulation at S phase at 10 uM after 48 hrs of drug washout by flow cytometry; format: functional; in short: as §4
[11] = tested on: HCT-8; experiment: Cell cycle arrest in human HCT8 cells in normoxic condition assessed as accumulation at G2/M phase at 10 uM after 24 hrs by flow cytometry; format: functional; in short: as §3
[12] = tested on: HCT-8; experiment: Cell cycle arrest in human HCT8 cells in normoxic condition assessed as accumulation at G2/M phase at 10 uM after 24 hrs of drug washout by flow cytometry; format: functional; in short: as §3
[13] = tested on: HCT-8; experiment: Cell cycle arrest in human HCT8 cells in normoxic condition assessed as accumulation at G2/M phase at 10 uM after 48 hrs of drug washout by flow cytometry; format: functional; in short: as §4
[14] = tested on: HCT-8; experiment: Effect on cell cycle arrest in human HCT8 cells in normoxic condition assessed as DNA fragmentation at 10 uM after 24 hrs by flow cytometry; format: functional; in short: as §3
[15] = tested on: HCT-8; experiment: Effect on cell cycle arrest in human HCT8 cells in normoxic condition assessed as DNA fragmentation at 10 uM after 48 hrs of drug washout by flow cytometry; format: functional; in short: as §3
[16] = tested on: HCT-8; experiment: Cell cycle arrest in human HCT8 cells in hypoxic condition assessed as accumulation at G0/G1 phase at 10 uM after 24 hrs by flow cytometry; format: functional; in short: as §3
[17] = tested on: HCT-8; experiment: Cell cycle arrest in human HCT8 cells in hypoxic condition assessed as accumulation at G0/G1 phase at 10 uM after 24 hrs of drug washout by flow cytometry; format: functional; in short: as §3
[18] = tested on: HCT-8; experiment: Cell cycle arrest in human HCT8 cells in hypoxic condition assessed as accumulation at G0/G1 phase at 10 uM after 48 hrs of drug washout by flow cytometry; format: functional; in short: as §4
[19] = tested on: HCT-8; experiment: Cell cycle arrest in human HCT8 cells in hypoxic condition assessed as accumulation at S phase at 10 uM after 24 hrs by flow cytometry; format: functional; in short: as §3
[20] = tested on: HCT-8; experiment: Cell cycle arrest in human HCT8 cells in hypoxic condition assessed as accumulation at S phase at 10 uM after 48 hrs of drug washout by flow cytometry; format: functional; in short: as §4
[21] = tested on: HCT-8; experiment: Cell cycle arrest in human HCT8 cells in hypoxic condition assessed as accumulation at G2/M phase at 10 uM after 24 hrs by flow cytometry; format: functional; in short: as §3
[22] = tested on: HCT-8; experiment: Cell cycle arrest in human HCT8 cells in hypoxic condition assessed as accumulation at G2/M phase at 10 uM after 24 hrs of drug washout by flow cytometry; format: functional; in short: as §3
[23] = tested on: HCT-8; experiment: Cell cycle arrest in human HCT8 cells in hypoxic condition assessed as accumulation at G2/M phase at 10 uM after 48 hrs of drug washout by flow cytometry; format: functional; in short: as §4
[24] = tested on: HCT-8; experiment: Effect on cell cycle arrest in human HCT8 cells in hypoxic condition assessed as DNA fragmentation at 10 uM after 24 hrs by flow cytometry; format: functional; in short: as §3
[25] = tested on: HCT-8; experiment: Effect on cell cycle arrest in human HCT8 cells in hypoxic condition assessed as DNA fragmentation at 10 uM after 48 hrs of drug washout by flow cytometry; format: functional; in short: as §3

CN1CCN(c2ccc3c(c2)n2nccc2n[n+]3[O-])CC1
inhibition at 100 µM [1]: 32.4% | inhibition at 10 µM [2]: 3.19%

CN1CCN(c2ccc3nnc4c([N+](=O)[O-])cnn4c3c2[N+](=O)[O-])CC1
inhibition at 100 µM [1]: 98.7% | Activity [3]: Active | Activity [4]: Active | inhibition at 10 µM [2]: 73.8% | IC50 [5]: 5.98 µM | IC90 [5]: 18.5 µM | Activity [6]: 40.5% | Activity [7]: 48.6% | Activity [8]: 35.1% | Activity [9]: 37.3% | Activity [10]: 35.1% | Activity [11]: 22.2% | Activity [12]: 13.4% | Activity [13]: 35.1% | Activity [14]: 42% | Activity [15]: 59% | Activity [16]: 43.8% | Activity [17]: 51.2% | Activity [18]: 31.1% | Activity [19]: 40.5% | Activity [20]: 45.9% | Activity [21]: 15.6% | Activity [22]: 10.6% | Activity [23]: 23% | Activity [24]: 42.8% | Activity [25]: 21%

[O-][n+]1nc2ccnn2c2cc(-c3cccs3)ccc21
inhibition at 100 µM [1]: 48.5% | inhibition at 10 µM [2]: 10.9%

CCOC(=O)c1cnn(-c2ccncc2[N+](=O)[O-])c1N
inhibition at 100 µM [1]: 69.7% | inhibition at 10 µM [2]: 24.4% | IC50 [5]: 58.2 µM | IC90 [5]: > 100 µM

CCCCCOc1ccc2c(c1)n1nccc1n[n+]2[O-]
inhibition at 100 µM [1]: 38% | inhibition at 10 µM [2]: -6.17%

CO[C@@]12[C@H](COC(N)=O)C3=C(C(=O)C(C)=C(N)C3=O)N1C[C@@H]1N[C@@H]12 [MITOMYCIN]
IC50 [5]: 0.083 µM | IC90 [5]: 5.7 µM | Activity [6]: 40.3% | Activity [7]: 28.2% | Activity [9]: 36.9% | Activity [11]: 22.8% | Activity [12]: 19.2% | Activity [14]: 71.2% | Activity [15]: 44% | Activity [16]: 36.3% | Activity [17]: 43.2% | Activity [19]: 49.1% | Activity [21]: 14.6% | Activity [22]: 14.1% | Activity [24]: 42.8% | Activity [25]: 99%

CCOC(=O)c1cnn2c1n[n+]([O-])c1cnccc12
inhibition at 100 µM [1]: 97.4% | inhibition at 10 µM [2]: 12.7% | IC50 [5]: 23.8 µM | IC90 [5]: 49.1 µM

CN1CCN(c2ccc3c(c2)n2ncc([N+](=O)[O-])c2n[n+]3[O-])CC1
inhibition at 100 µM [1]: 93.2% | Activity [3]: Active | Activity [4]: Active | inhibition at 10 µM [2]: 25.1% | IC50 [5]: 62.5 µM | IC90 [5]: > 100 µM | Activity [6]: 40.3% | Activity [7]: 48% | Activity [8]: 39.8% | Activity [9]: 36.9% | Activity [10]: 35.3% | Activity [11]: 22.8% | Activity [12]: 13% | Activity [13]: 24.9% | Activity [14]: 39% | Activity [15]: 27% | Activity [16]: 34.6% | Activity [17]: 36.8% | Activity [18]: 47% | Activity [19]: 40.7% | Activity [20]: 40.4% | Activity [21]: 24.7% | Activity [22]: 20.2% | Activity [23]: 12.6% | Activity [24]: 46.3% | Activity [25]: 60%

NC(=O)c1cnn(-c2ccncc2[N+](=O)[O-])c1N
inhibition at 100 µM [1]: 22.4% | inhibition at 10 µM [2]: 9.72%

CCOC(=O)c1cn[nH]c1/N=[N+](/[O-])c1cc([N+](=O)[O-])ccc1O
inhibition at 100 µM [1]: 60.4% | inhibition at 10 µM [2]: 11.7% | IC50 [5]: 65.2 µM | IC90 [5]: > 100 µM

O=C(O)c1cnn2c1n[n+]([O-])c1cnccc12
inhibition at 100 µM [1]: 11.4% | inhibition at 10 µM [2]: 13.2%

COc1ccc(-c2ccc3c(c2)n2nccc2n[n+]3[O-])cc1
inhibition at 100 µM [1]: 21.6% | inhibition at 10 µM [2]: 11%

[O-][n+]1nc2ccnn2c2cc(-c3ccccc3)ccc21
inhibition at 100 µM [1]: 35.5% | inhibition at 10 µM [2]: 13.2%

CN1CCN(c2ccc3c(c2)n2ncc(-c4ccccc4)c2n[n+]3[O-])CC1
inhibition at 100 µM [1]: 69.6% | inhibition at 10 µM [2]: 53% | IC50 [5]: 10 µM | IC90 [5]: > 100 µM

CCOC(=O)c1cn[nH]c1/N=[N+](/[O-])c1cnccc1O
inhibition at 100 µM [1]: 31.5% | inhibition at 10 µM [2]: 3.87%

[O-][n+]1nc2ccnn2c2cc(O)ccc21
inhibition at 100 µM [1]: 19.7% | inhibition at 10 µM [2]: -4.21%

CN(C)CCOc1ccc2c(c1)n1nccc1n[n+]2[O-]
inhibition at 100 µM [1]: 42.3% | inhibition at 10 µM [2]: -2.36%

[O-][n+]1nc2ccnn2c2cc(N3CCOCC3)ccc21
inhibition at 100 µM [1]: 25.8% | inhibition at 10 µM [2]: 3.27%
